ChEMBL document CHEMBL1124309, “Toward the synthesis of isozyme-specific enzyme inhibitors. Potent inhibitors of rat methionine adenosyltransferases. Effect of one-atom elongation of the ribose-P alpha bridge in two covalent adducts of L-methionine and beta,gamma-imido-ATP” (J Med Chem, 1988)

How the values were obtained:
[1] = target: T1, S-adenosylmethionine synthetase (MAT 1 and MAT 2) (Rattus norvegicus, UniProt P13444+P18298); assay: Inhibition constant of Met varied compound was measured on MT variant methionine adenosyltransferase in rat ascitic hepatoma cells; format: cell-based
Summary of the method: (§1)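 L-[methyl-14C]methionine varied at six to eight levels, (0.5-4.0)×KM, with MgATP fixed at 2 mM for both M-2 and M-T; two inhibitor levels plus control. Incubations run in duplicate for 10 min at 37 °C, pH 8.2 Tris buffer with KCl, MgCl2 and DTT. Product on phosphocellulose discs counted by scintillation; no-ATP blanks. Ki from replots of double-reciprocal slopes/intercepts.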

[2] = target: T1, S-adenosylmethionine synthetase (MAT 1 and MAT 2); assay: Inhibition constant of ATP varied compound was measured on M-2 variate methionine adenosyltransferase in rat kidney
Summary of the method: (§2)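 Rat M-2 enzyme; MgATP varied at six to eight levels, (0.5-4.0)×KM, with L-[methyl-14C]methionine fixed at 60 μM; two inhibitor levels plus no-inhibitor control. 10 min, 37 °C, pH 8.2 Tris/KCl/MgCl2/DTT buffer, duplicates. Acid-stopped; product on phosphocellulose discs counted by scintillation; no-ATP blanks. Ki from slope/intercept replots of double-reciprocal plots.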

[3] = target: T1, S-adenosylmethionine synthetase (MAT 1 and MAT 2); assay: Inhibition constant of Met varied compound was measured on M-2 variant methionine adenosyltransferase in rat kidney; summary of the method: as §1
[4] = target: T1, S-adenosylmethionine synthetase (MAT 1 and MAT 2); assay: Inhibition constant of ATP varied compound was measured on MT variant methionine adenosyltransferase in rat ascitic hepatoma cells; format: cell-based
Summary of the method: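 M-T variant; MgATP varied at six to eight levels, (0.5-4.0)×KM, with L-[methyl-14C]methionine fixed at 120 μM; two inhibitor levels plus uninhibited control. Duplicate 10-min incubations at 37 °C in pH 8.2 Tris/KCl/MgCl2/DTT. Stopped with HClO4-methionine; labelled product bound to phosphocellulose discs, scintillation counted; no-ATP blanks. Ki by replotting double-reciprocal slopes/intercepts.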

[5] = target: T1, S-adenosylmethionine synthetase (MAT 1 and MAT 2); assay: Inhibition constant of ATP varied compound was measured on M-2 variate Methionine adenosyltransferase in rat kidney; summary of the method: as §2
[6] = target: T1, S-adenosylmethionine synthetase (MAT 1 and MAT 2); assay: Inhibition constant of Met varied compound was measured on M-2 variant Methionine adenosyltransferase in rat kidney; summary of the method: as §1

Compound	Ki [1]	Ki [2]	Ki [3]	Ki [4]	Ki [5]	Ki [6]
Nc1ncnc2c1ncn2[C@@H]1O[C@H](C(CCOP(=O)(O)OP(=O)(O)NP(=O)(O)O)SCCC(N)C(=O)O)[C@@H](O)[C@H]1O (stereo partly specified)	1500 nM	440 nM	2100 nM	810 nM	–	–
Nc1ncnc2c1ncn2[C@@H]1O[C@H]([C@@H](CNP(=O)(O)OP(=O)(O)OP(=O)(O)O)SCCC(N)C(=O)O)[C@@H](O)[C@H]1O (stereo partly specified)	2300 nM	360 nM	3000 nM	270 nM	–	–
Nc1ncnc2c1ncn2[C@@H]1O[C@H]([C@H](CSCCC(N)C(=O)O)OP(=O)(O)OP(=O)(O)NP(=O)(O)O)[C@@H](O)[C@H]1O (stereo partly specified)	670 nM	–	–	210 nM	130 nM	650 nM
Nc1ncnc2c1ncn2[C@@H]1O[C@H](CC(CSCC[C@H](N)C(=O)O)OP(=O)(O)OP(=O)(O)NP(=O)(O)O)[C@@H](O)[C@H]1O (stereo partly specified)	2700 nM	390 nM	2200 nM	630 nM	–	–
